CC50 data for 8 compounds are collected here from PubChem BioAssay AID504769 (Southern Research Specialized Biocontainment Screening …, 2011).

For this assay, the system named is Bladder 5637 cells viability, CellTiter-Glo, 72 h. Briefly: cytotoxicity in 5637 bladder cells, dose response, cytotoxicity control for bacterial capsule biogenesis inhibitors, cell-based, set 2 (AID 504769). In short, it runs like this:
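Material: Bladder carcinoma 5637 cell line | Schedule: 72 h compound exposure | Technique: CellTiter-Glo luminescence | Benchmarks: Hyamine as cytotoxic control, untreated cells as reference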

Turning to `O=C(Nc1nc2c(F)cccc2s1)c1ccccn1`, the half-maximal cytotoxic concentration (CC50) is 2.56 µM. `O=C(Nc1nc2c(F)cc(F)cc2s1)c1ccncc1`: the CC50 is 71.8 µM. Under `Cc1cc(C)c2nc(NC(=O)c3ccccn3)sc2c1` stands 6.19 µM; under `O=C(Nc1nc2ccccc2s1)c1ccncc1`, 104 µM; under `O=C(Nc1nc2ccccc2s1)c1cccnc1`, 129 µM.

`O=C(Nc1nc2ccc(F)cc2s1)c1ccccn1`: the 50% cytotoxic concentration (CC50) is 3.32 µM. In the case of `O=C(Nc1nc2c(F)cc(F)cc2s1)c1ccccc1`, the CC50 is 30.9 µM. Under `O=C(Nc1nc2c(Cl)cc(Cl)cc2s1)c1ccccn1` stands 3.55 µM.
